Results pooled from the literature.
Protocols differ between the studies behind these lines.
ABL1: Tyrosine-protein kinase ABL1 (ABL1, Homo sapiens, UniProt P00519)
ABL1 Q252H phosphorylated: Tyrosine-protein kinase ABL1, phosphorylated (ABL1, Homo sapiens, UniProt P00519, Q252H)
ABL1 phosphorylated: Tyrosine-protein kinase ABL1, phosphorylated (ABL1, Homo sapiens, UniProt P00519)
ABL1 Y253F: Tyrosine-protein kinase ABL1 (ABL1, Homo sapiens, UniProt P00519, Y253F)
ABL1 F317I: Tyrosine-protein kinase ABL1 (ABL1, Homo sapiens, UniProt P00519, F317I)

| SMILES | target | read-out | action | technique | tested at | quantity | result |
| --- | --- | --- | --- | --- | --- | --- | --- |
| Cc1nc(Nc2ncc(C(=O)Nc3c(C)cccc3Cl)s2)cc(N2CCC(O)CC2)n1 | ABL1 | enzyme activity | inhibitor | – | 1 nM | inhibition | 83% |
| C1=C/COCc2cc(ccc2OCCN2CCCC2)Nc2nccc(n2)-c2cccc(c2)COC/1 | Tyrosine-protein kinase ABL1 (ABL1, Homo sapiens, UniProt P00519, E255K) | binding | – | – | 0.1 µM | remaining binding | 23% |
| CC#CC(=O)N1CCC[C@H]1c1nc(-c2ccc(C(=O)Nc3ccccn3)cc2)c2c(N)nccn12 | ABL1 Q252H phosphorylated | enzyme activity | inhibitor | – | 1 µM | inhibition | 39% |
| Cc1nc(Nc2ncc(C(=O)Nc3c(C)cccc3Cl)s2)cc(N2CC[C@H](N)C2)n1 | ABL1 | enzyme activity | inhibitor | – | 1 nM | inhibition | 92% |
| C=CC(=O)N1CCC([C@@H]2CCNc3c(C(N)=O)c(-c4ccc(Oc5ccccc5)cc4)nn32)CC1 | Tyrosine-protein kinase ABL1, phosphorylated (ABL1, Homo sapiens, UniProt P00519, F317I) | enzyme activity | inhibitor | – | 1 µM | inhibition | 27% |
| CN1CCN(C(=O)c2ccc(NC(=O)Nc3ccc(N(C)c4ccnc(Nc5ccc(CS(C)(=O)=O)cc5)n4)cc3)cc2)CC1 | Tyrosine-protein kinase ABL1, non-phosphorylated (ABL1, Homo sapiens, UniProt P00519) | binding | – | competition with immobilised ligand | 1 µM | remaining binding | 9% |
| N#Cc1ccc(NC(=O)Nc2ccccc2)cc1 | ABL1 phosphorylated | cell-free assay | – | competition with immobilised ligand | 25 µM | remaining binding | 96% |
| C[C@H]1CC[C@H](n2c3cnccc3c3cnc(Nc4ccc5c(n4)CCN(C(=O)CO)C5)nc32)CC1 | ABL1 Y253F | cell-free assay | – | – | 1 µM | remaining signal | 100% |
| CCCCC(=O)Nc1ccc(-c2ccc3ncn(CCC)c(=O)c3c2)cn1 | ABL1 Q252H phosphorylated | binding | – | competition with immobilised ligand | 0.5 µM | remaining binding | 99% |
| [2H]c1cc(C)c(NC(=O)c2cnc(Nc3cc(N4CCCCC4)nc(C)n3)s2)c(Cl)c1 | ABL1 | enzyme activity | inhibitor | – | 10 nM | inhibition | > 90% |
| Cc1ccc(NC(=O)c2ccnc(C(F)(F)F)c2)cc1-c1cc(OCCO)nc(N2CCOCC2)c1 | ABL1 F317I | binding | – | – | 1 µM | remaining binding | 85% |
| COc1ccc2oc(-c3ccc4nc(N)oc4c3)c/c(=N\c3ccccc3NC(=O)CCN)c2c1 | ABL1 Y253F | cell-free assay | – | – | 1 µM | remaining signal | 95% |
| [2H]c1cc(C)c(NC(=O)c2cnc(Nc3cc(N4CC[C@@H](O)C4)nc(C)n3)s2)c(Cl)c1 | ABL1 | enzyme activity | inhibitor | – | 1 nM | inhibition | 87% |
| CO[C@@H]1[C@H](N(C)C(=O)c2ccccc2)C[C@H]2O[C@]1(C)n1c3ccccc3c3c4c(c5c6ccccc6n2c5c31)C(=O)NC4 | ABL1 phosphorylated | enzyme activity | inhibitor | – | 1 µM | inhibition | 31% |
| Cc1nc(Nc2ncc(C(=O)Nc3c(C)cccc3Cl)s2)cc(N2CCCCC2)n1 | ABL1 | enzyme activity | inhibitor | – | 1 nM | inhibition | 65% |
| COc1ccc2[nH]c3c4[nH]c5ccc(OC)cc5c4c4c(c3c2c1)C(=O)NC4=O | ABL1 F317I | binding | – | – | 1 µM | remaining binding | 87% |
